{"data": "Assay results from different studies", "organism": "Pseudomonas aeruginosa", "effect on": "microbial growth", "note": "Lines come from different studies, so protocols differ."}
{"SMILES": "CC(C)Oc1c(-n2cc(-c3ccc(NC(=O)C(CC(N)=O)NC(=O)c4ccc(NC(=O)c5ccc(C#N)cc5)cc4)cc3)nn2)ccc(C(=O)Nc2ccc(C(=O)O)cc2)c1O (stereo not drawn)", "strain": "PA14", "MIC": "8 µg/mL"}
{"SMILES": "CCCC(=O)Oc1c(C)c(O)c(C(=O)/C=C/c2ccccc2)c(OC)c1C", "method": "broth dilution", "strain": "ATCC27853", "MIC": "5000 µg/mL"}
{"SMILES": "NC[C@@H]1CN[C@H](CNC(=O)c2cc3ccc(-c4ccc(F)cc4)cc3[nH]2)C1", "method": "broth dilution", "strain": "PAO1", "MIC": "25 µg/mL"}
{"SMILES": "C[C@H]1COc2c(N3CCN(C)CC3)c(F)cc3c(=O)c(C(=O)O)cn1c23", "method": "broth dilution", "MIC": "138 µM"}
{"SMILES": "COc1c(C)c(O)c(C)c(O)c1C(=O)/C=C/c1ccccc1", "method": "broth dilution", "strain": "ATCC27853", "MIC": "1250 µg/mL"}
{"SMILES": "CCCCCCC/C=C/C(=O)N1C(=O)/C(=C(/C)O)C(=O)C1Cc1ccc(O)cc1 (stereo not drawn)", "strain": "PA01", "MIC": "> 200 µg/mL"}
{"SMILES": "Cc1ccc(C)n1-c1ccc(-c2nnc(-c3ccccc3Cl)[nH]2)cc1", "method": "broth dilution", "strain": "ATCC10145", "time": "18 h", "MIC": "250 µg/mL"}
{"SMILES": "CCCCCCC#Cc1cncc(-c2nnc(SCc3ccc([N+](=O)[O-])cc3)n2C)c1", "MIC": "≥ 20 µg/mL"}
{"SMILES": "CC(C)Oc1c(NC(=O)c2ccc(NC(=O)[C@H](CC(N)=O)NC(=O)c3ccc(NC(=O)c4cc(C#N)cn4C)cc3)cc2)ccc(C(=O)Nc2ccc(C(=O)O)cc2)c1O", "strain": "PA14", "MIC": "> 64 µg/mL"}
{"SMILES": "COc1ncc(O)c2c1C[C@H]1C[C@H]3[C@H](N(C)C)C(O)=C(C(N)=O)C(=O)[C@@]3(O)C(O)=C1C2=O.Cl.Cl", "method": "broth dilution", "strain": "ATCC27853", "MIC": "> 32 µg/mL"}
{"SMILES": "CC(C)Oc1c(NC(=O)c2ccc(NC(=O)[C@H](CC(N)=O)NC(=O)c3ccc(NC(=O)c4ccc(C#N)cc4)cc3)cc2)ccc(C(=O)NC2CCNCC2)c1O", "strain": "PA14", "MIC": "> 64 µg/mL"}
{"SMILES": "CN(C)c1c2c(c(O)c3cc(F)ccc13)C(=O)C1=C(O)[C@]3(O)C(=O)C(C(N)=O)=C(O)[C@@H](N(C)C)[C@@H]3C[C@@H]1C2", "method": "broth dilution", "strain": "ATCC27853", "MIC": "> 32 µg/mL"}
{"SMILES": "CN(C)c1cc(NC(=O)CNC(C)(C)C)c(O)c2c1C[C@H]1C[C@H]3[C@H](N(C)C)C(O)=C(C(N)=O)C(=O)[C@@]3(O)C(O)=C1C2=O", "method": "broth dilution", "strain": "ATCC27853", "MIC": "8 µg/mL"}
{"SMILES": "CC1(C)SC2C(NC(=O)C(NC(=O)C3=C(O)C(c4ccccc4)NC3=O)c3ccccc3)C(=O)N2C1C(=O)O (stereo not drawn)", "MIC": "50 µg/mL"}
{"SMILES": "COC1CN(Cc2ccc3cc4c(c(O)c3c2)C(=O)C2=C(O)[C@]3(O)C(=O)C(C(N)=O)=C(O)[C@@H](N(C)C)[C@@H]3C[C@@H]2C4)C1", "method": "broth dilution", "strain": "ATCC27853", "MIC": "32 µg/mL"}
{"SMILES": "CC1=NN(CNc2ccc(Cl)cc2)C(=O)C1=NNn1c(-c2ccccc2)nc2ccccc2c1=O", "method": "broth dilution", "time": "24 h", "MIC": "51.5 µM"}
{"SMILES": "Cc1ccc2nc(-c3ccc([N+](=O)[O-])cc3)n(Cc3ccccc3Cl)c2c1", "method": "broth dilution", "strain": "ATCC27853", "MIC": "256 µg/mL"}
{"SMILES": "Clc1ccccc1NCc1ccc(Oc2ccccn2)cc1", "MIC": "> 25 µg/mL"}
{"SMILES": "CC(C)Oc1c(NC(=O)c2ccc(NC(=O)[C@H](CC(N)=O)NC(=O)c3ccc(NC(=O)c4ccc(C#N)cc4)cc3)cc2)ccc(C(=O)Nc2cccc(C(=O)O)c2)c1O", "strain": "PA14", "MIC": "> 64 µg/mL"}
{"SMILES": "C[C@@H](O)[C@H]1C(=O)N2C(C(=O)O)=C(S[C@@H]3CN[C@H](C(=O)N(C)C)C3)[C@H](C)[C@H]12", "MIC": "1.3 µM"}
{"SMILES": "CC1=NN(CNc2ccc(C(=O)O)cc2)C(=O)C1=NNn1c(-c2ccccc2)nc2ccccc2c1=O", "method": "broth dilution", "time": "24 h", "MIC": "50.5 µM"}
{"SMILES": "CNC(=O)c1cc(Oc2ccc(NC(=O)Nc3ccc(Cl)c(C(F)(F)F)c3)cc2)ccn1", "strain": "DSM19882", "MIC": "> 100 µM"}
{"SMILES": "c1ccc(NCc2ccc(Oc3ccccn3)cc2)cc1", "MIC": "> 25 µg/mL"}
{"SMILES": "O=c1cc(-c2ccc(O)c(O)c2)oc2cc(O)cc(O)c12", "method": "broth dilution", "strain": "PAO1", "MIC": "256 µg/mL"}
{"SMILES": "Cc1ccc2nc(-c3ccc([N+](=O)[O-])cc3)n(Cc3ccc(Cl)cc3)c2c1", "method": "broth dilution", "strain": "ATCC27853", "MIC": "256 µg/mL"}
{"SMILES": "CC(C)Oc1c(NC(=O)c2ccc(NC(=O)[C@H](CC(N)=O)NC(=O)c3ccc(NC(=O)CCc4ccc(C#N)cc4)cc3)cc2)ccc(C(=O)Nc2ccc(C(=O)O)cc2)c1O", "strain": "PA14", "MIC": "> 64 µg/mL"}
{"SMILES": "O=C(CCc1cc(O)c(O)c(O)c1)NCCCCCCCC[P+](c1ccccc1)(c1ccccc1)c1ccccc1.[Br-]", "method": "broth dilution", "strain": "ATCC27853", "time": "18 h", "MIC": "> 32 µg/mL"}
{"SMILES": "CC(C)Oc1c(NC(=O)c2ccc(NC(=O)[C@H](CC(N)=O)NC(=O)c3ccc(NC(=O)c4cccc([N+](=O)[O-])c4)cc3)cc2)ccc(C(=O)Nc2ccc(C(=O)O)cc2)c1O", "strain": "PA14", "MIC": "> 64 µg/mL"}
{"SMILES": "CCCCCCC/C=C/C(=O)N1C(=O)/C(=C(/C)O)C(=O)C1CO (stereo not drawn)", "strain": "PA01", "MIC": "> 200 µg/mL"}
{"SMILES": "CN(C)[C@@H]1C(O)=C(C(N)=O)C(=O)[C@@]2(O)C(O)=C3C(=O)c4c(O)c(NC(=O)CNC(C)(C)C)nc(F)c4C[C@H]3C[C@@H]12.Cl.Cl", "method": "broth dilution", "strain": "ATCC27853", "MIC": "> 32 µg/mL"}
{"SMILES": "C[C@H]1COc2c(N3CCN(C)CC3)c(F)cc3c(=O)c(C(=O)O)cn1c23", "method": "agar dilution", "strain": "ATCC27", "MIC": "1 µg/mL"}
{"SMILES": "CC(C)Oc1c(NC(=O)c2ccc(NC(=O)[C@H](CC(N)=O)NC(=O)c3cccc(-c4cccc(C#N)c4)c3)cc2)ccc(C(=O)Nc2ccc(C(=O)O)cc2)c1O", "strain": "PA14", "MIC": "> 64 µg/mL"}
{"SMILES": "Cc1ccc(C)n1-c1ccc(-c2nnc(-c3ccc(Br)cc3)[nH]2)cc1", "method": "broth dilution", "strain": "ATCC10145", "time": "18 h", "MIC": "125 µg/mL"}
{"SMILES": "O=C(Nc1ccc(F)c(Cl)c1)c1cc(Cl)ccc1O", "method": "broth dilution", "strain": "ATCC27853", "MIC": "> 64 µg/mL"}
{"SMILES": "CC1(C)S[C@@H]2[C@H](NC(=O)[C@H](N)c3ccccc3)C(=O)N2[C@H]1C(=O)O", "MIC": "> 200 µg/mL"}
{"SMILES": "O=c1c(O)c(-c2ccc(O)c(O)c2)oc2cc(O)cc(O)c12", "method": "broth dilution", "strain": "PAO1", "MIC": "256 µg/mL"}
